Bioassay records: PubChem, Broad Institute
A selection: hits, their analogues and other compounds. The true share with any hit is near 3%.
MITF TRPM1 HTS – activators of MITF-driven TRPM1 promoter reporter, primary screen, cell-based, SK-MEL-5, luciferase, single point | SK-MEL-5 TRPM1-promoter luciferase, 24 h; % of positive control, neutral wells = 0 | activation, % at 12.5 µM | 300,000 compounds, 0.75% hits;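 active means mean activation of at least 80% with every replicate also reaching 80%; inconclusive means mean reaches 80% but some replicate falls short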;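 further: 0% = neutral control wells and 100% = parthenolide positive control wells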
esBAF inh – Bmi1 luciferase reporter increase in mESCs, primary screen, esBAF inhibitor project, mouse ES cells, Bmi1 luciferase knock-in, single point | AID 602393, 2012 | reporter increase, % at 12.5 µM | 24 h; 100% = twice the neutral-well signal | 350,000 compounds, 2% hits; in the data active means activation above about 40%; inconclusive means no clear call, values can overlap the other calls;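 further: 0% = median of the plate's neutral control wells and 100% = double that signal; a rise in the Bmi1 reporter signal indicates esBAF inhibition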
Wnt act – Wnt/beta-catenin pathway activators, primary screen, cell-based, plate reader, single point | activation, % at 9.35 µM | 300,000 compounds, 1.2% hits | Wnt/beta-catenin reporter cell assay, activator; in the data active means activation above about 30%, passing the limit was not always enough; inconclusive means no clear call, values can overlap the other calls;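 further: 0% = neutral control wells and 100% = positive control wells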
XiGFP reactiv – activators of inactive X chromosome reactivation, primary screen, imaging, XiGFP fibroblasts, GFP high-content imaging, set 2. activation, % at 7.58 µM. XiGFP mouse fibroblasts, % GFP-positive cells imaging, 3 d; cells co-treated with 5-aza-dC sensitizer; scaled so ellipticine positive control = 100%. 360,000 compounds, 0.055% hits;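 active means mean normalized replicate activation at least 10% and every replicate at or above 10%; inconclusive means only one of the two criteria met; inactive means mean below 10% and not all replicates reach 10%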;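 further: 0% = median of on-plate neutral control wells and 100% = ellipticine 6 µM median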
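Assay system – SV40-immortalized XiGFP fibroblast cells, line 68-5-11 · Buffer or medium – DMEM supplemented with 5-aza-dC as sensitizing agent · Dosing – one concentration, pinned · Benchmarks – positive control ellipticine, 6 µM final · Times – 3 days compound exposure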
NSD2 inh – NSD2 histone methyltransferase inhibitors, primary screen, biochemical, AlphaScreen, single concentration, set 2. Histone-lysine N-methyltransferase NSD2 (Homo sapiens), O96028. NSD2 peptide methylation, 120 min. inhibition, % at 12.5 µM. 310,000 compounds, 0.54% hits; in the data active means inhibition above about 50%
CASP6 VEID inh – human caspase-6 inhibitors, primary screen, biochemical, VEID-R110 fluorescence, single point, set 2. P55212. purified caspase-6, Z-VEID-R110 cleavage fluorescence. inhibition, % at 12.5 µM. 350,000 compounds, 0.53% hits;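 active means mean inhibition across replicates at least about 35%, with every replicate also reaching that limit, limit read from the data; inconclusive means only one of the two criteria met; inactive means neither criterion met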;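 further: 0% = median of neutral control wells and 100% = no fluorescence left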
Target sequence (P55212 24-179 limits assumed): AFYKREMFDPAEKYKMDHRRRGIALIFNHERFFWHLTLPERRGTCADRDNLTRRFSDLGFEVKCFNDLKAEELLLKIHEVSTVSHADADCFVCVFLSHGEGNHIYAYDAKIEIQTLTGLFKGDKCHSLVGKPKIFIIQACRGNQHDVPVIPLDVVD
Target sequence (P55212 194-293 limits assumed): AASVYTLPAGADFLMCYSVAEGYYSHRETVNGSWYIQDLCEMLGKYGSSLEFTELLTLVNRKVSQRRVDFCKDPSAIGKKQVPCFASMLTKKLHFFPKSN
An asterisk follows results filed as active; u = inconclusive; x = no result shown.

SMILES	MITF TRPM1 HTS	esBAF inh	Wnt act	XiGFP reactiv	NSD2 inh	CASP6 VEID inh
COc1ccc(N2CCN(C(=O)[C@H](C)NC(=O)c3ccccc3Cl)CC2)cc1	12	-9	1	0	2	4
C[C@@H]1CN(C)C(=O)Cc2cc(N)ccc2O[C@@H]1CN(C)S(C)(=O)=O	x	x	x	0	x	x
Cc1csc(=O)n1CC(=O)OCc1cccc2ccccc12	x	58*	25	x	-3	x
CO[C@H]1CN(C)C(=O)c2cc(NC(=O)C3CC3)ccc2OC[C@@H](C)N(C(=O)Cc2ccccn2)C[C@@H]1C	x	-1	x	0	x	0
CCOC(=O)c1csc(NC(=O)c2cccs2)n1	95*	53*	37*	0	-9	0
COc1ccc(N=Cc2nc(-c3ccccc3)oc2OC(=O)c2ccccc2)cc1	-11	x	54*	0	2	-2
CN(CCc1ccccc1)C(=O)c1cc(COc2ccc(F)cc2Cl)on1	60	43*	11	0	-3	0
Cc1oc2c(c1C(=O)O)C(=O)c1ccccc1C2=O	-51	-15	2	0	x	58*
O=C(Nc1ccon1)c1csc2c1CCCC2	1	-2	0	x	x	2
CC(=O)Nc1ccc(/C=N/N2CCCCC2)cc1	74	62*	9	0	3	-2
Cc1csc(NC(=O)c2cccs2)n1	57	x	x	x	1	x
COc1cc(NC(C)=O)ccc1NC(=O)c1cc2ccccc2o1	39	55*	3	0	-1	2
O=c1c2c3c(sc2ncn1/N=C/c1ccco1)CCCC3	29	0	-1	x	-3	-1
N#CC1CC(c2ccccc2)=NN1c1ccccc1[N+](=O)[O-] (centres undefined)	14	52*	10	0	5	-2
O=C(Nc1nccs1)c1csc2c1CCCC2	41	63*	x	x	-5	x
Cc1ccc(S(=O)(=O)N2CC[C@@H]3[C@@H](CO)Nc4ccc(Br)cc4[C@@H]32)cc1	x	-1	x	0	x	4
CCn1c(C)csc1=NC(=O)c1ccccc1	0	1	20	x	1	x
O=C(NC(=S)Nc1cccc(O)c1)C12CC3CC(CC(C3)C1)C2	x	47*	22	0	6	6
COc1ccc2c3c(n(C)c2c1)[C@H](CO)N(C(=O)NC(C)C)CC31CCN(CC2CCCC2)CC1	x	x	x	0	x	-2
CO[C@H]1CC[C@@H]2CCN(C)C(=O)[C@@H](C)N(C)C(=O)c3cc(C#N)ccc3OC[C@@H]1O2	x	-1	x	0	x	9
COC(=O)c1ccccc1NC(=O)N1CCc2ccc(NC(=O)c3ccccn3)cc2C1	47	u	28	0	3	-1
CNC(=O)C[C@H]1CC[C@H]2[C@H](COc3ccc(NC(=O)c4ccc(C(F)(F)F)cc4)cc3C(=O)N2C)O1	x	9	x	0	x	x
c1ccc2[nH]c3cc4ncnc4cc3nc2c1	11	x	6	0	19	69*
COc1cccc(/C=N/Nc2cc(Cl)nc(C)n2)c1O	52	x	1	0	-1	-3
COc1ccc(C(C)(O)c2nc(-c3ccccc3)cs2)cc1 (centres undefined)	x	3	-2	0	-3	2
SMILES	MITF TRPM1 HTS	esBAF inh	Wnt act	XiGFP reactiv	NSD2 inh	CASP6 VEID inh
COC(=O)c1ccc(CN2C(=O)NC3(CCC(C)CC3)C2=O)cc1 (centres undefined)	48	44*	5	0	-2	1
CCOC(=O)c1ccc2[nH]c3c(c2c1)CCCC3O (centres undefined)	24	x	1	0	1	1
CCCNC(=O)N(C)C[C@@H]1Oc2cc(C#Cc3ccccn3)ccc2S(=O)(=O)N([C@@H](C)CO)C[C@@H]1C	x	5	x	0	x	-1
O=S(=O)(Nc1cc(Sc2cccc3cccnc23)c(O)c2ccccc12)c1ccc(F)cc1	x	x	-1	0	14	0
O=C1/C(=C/c2cccc([N+](=O)[O-])c2)Oc2cc(O)ccc21	18	-1	-9	0	0	1
COc1cccc(NC(=O)C2Cc3ccccc3CN2C(=O)c2ccco2)c1 (centres undefined)	5	57*	4	0	2	x
Cc1cccc(NC(=S)N/N=C/c2ccc([N+](=O)[O-])s2)c1	-50	x	x	x	12	x
CCOC(=O)c1ccc(N/C=C\C(=O)c2cccc(OC)c2)cc1	96*	x	x	0	-2	x
CCN1C(=O)/C(=C2/C=Cc3ccccc3N2C)OC1=S	101*	27	x	x	7	x
Cc1ccc(C(=O)O/N=C(\N)c2cccc([N+](=O)[O-])c2)cc1	94*	40	-2	x	3	2
Cc1ccc2nc(Cl)c(/C=N/Nc3ccc(C(=O)O)cc3)cc2c1	65	22	43*	0	x	6
COCC(=O)Nc1ccc2c(c1)C(=O)N(C)C[C@@H](OC)[C@@H](C)CN(C(C)=O)[C@H](C)CO2	x	3	x	0	x	-4
Cc1ccc2nc(-c3ccc(NS(=O)(=O)c4c(C)n(C)c(=O)n(C)c4=O)cc3)sc2c1	u	x	48*	0	2	0
Cc1c(/C=C/C(=O)c2ccc(Cl)s2)cnn1C	x	u	61*	x	-3	x
Cn1ccsc1=NC(=O)c1ccc(S(=O)(=O)C(F)F)cc1	59	58*	1	0	-7	-2
COc1ccc(-c2ccc([C@H]3[C@H](CO)N4C(=O)CN(C(=O)c5ccccn5)C[C@@H]34)cc2)cc1	x	x	x	0	x	1
COc1ccc(CN2CC3(CCN(C(=O)Nc4cccc(F)c4)CC3)c3c([nH]c4cc(OC)ccc34)[C@@H]2CO)cc1	x	x	x	0	x	x
COc1ccc(CN2CC3(CCN(S(=O)(=O)c4ccc(C)cc4)CC3)c3c([nH]c4cc(OC)ccc34)[C@@H]2CO)cc1	x	x	x	1	x	x
O=C(C1CC1)N1C[C@@H]2[C@H](c3ccccc31)[C@@H](CO)N2C(=O)c1ccccc1F	x	x	x	0	x	x
Cc1cc(O)ccc1Nc1cc(-c2cccc(N(C)C)c2)ncn1	x	55*	0	0	7	1
CC(=O)c1ccc(NC(=O)CN2CCCC2)cc1	x	50*	2	0	0	0
O=C(CCCCCCC(=O)Nc1ccccc1)NO	-84	-43	245*	0	x	-1
